Only some compounds are listed: those with a hit (about 9.4% of all), similar ones and a draw of the others.
T cruzi repl = T. cruzi replication inhibition. 300,000 compounds, 1.4% hits. T. cruzi beta-gal in NIH3T3, luminescence, 90 h. inhibition, % (test concentration not listed). AID 1885;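 active = mean inhibition across valid replicates above about 55%, limit read from the data; inconclusive = mean below that limit but half or more replicates reach it; inactive = mean below it, under half of replicates reach it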;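 note: signal also drops with host cell toxicity which is not excluded here; higher percent means less beta-gal luminescence so fewer parasites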
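Assay system: NIH/3T3 fibroblasts plus reporter T. cruzi. Amount: NIH/3T3 cells, 5,000 per well. Buffer or medium: DMEM, 2% fetal bovine serum. Doses: compound pinned at 50 nL/well, DMSO. Schedule: ≥90 h infection period, 3 h prior cell attachment. Signal: luminescent β-galactosidase signal after 60 min lysis. Read-out: parasite load inhibition, %.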
L major viab = reduces viability of Leishmania major promastigotes | resazurin fluorescence viability | inhibition, % at 10 µM | 200,000 compounds, 9% hits | AID 1063; in the data active = inhibition above about 50%;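 note: promastigotes grown with compound for 44 hours at 28 °C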
SKKanGAS inh = blocks kanamycin growth of S. pyogenes SKKanGAS strain; 300,000 compounds, 1.3% hits; AID 1662; BacTiter-Glo, 6 h; inhibition, % at 7.5 µM;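 active = mean replicate score, as percent of positive control median, at least 50; inconclusive = mean below 50 but one replicate at or above 50; inactive = mean and every replicate below 50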;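 note: strain carries kanamycin resistance gene driven by streptokinase promoter and grows in 40 µg/ml kanamycin; loss of luminescence reflects streptokinase promoter inhibition or plain growth inhibition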
CSC inhib = cancer stem cell inhibition. inhibition, % at 7.5 µM. 300,000 compounds, 1.1% hits. cancer stem cell-like cells viability, luminescence. AID 2717; in the data active = inhibition above about 75%; inconclusive = no clear call, values can overlap the other calls; tested in HMLE shEcad cells
Beta apoptosis = blocks beta cell apoptosis. AID 435005. protection from apoptosis, % (no concentration beside the values). INS-1E cytokine-induced death, ATP luminescence, 48 h; percent of positive-control rescue, neutral wells zero. 300,000 compounds, 0.8% hits;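 active = Every replicate reaches about 75%, or at least half do and their mean reaches it too, limit read from the data; inconclusive = At least half of replicates reach the limit but their mean does not; inactive = Under half of replicates reach the limit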;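 note: higher means more ATP so stronger rescue from cytokine killing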
Mdm2 MdmX PPI = human Mdm2/MdmX binding inhibition. inhibition, % at 8 µM. 330,000 compounds, 3% hits. SaOS-2 split-luciferase Mdm2/MdmX complementation, luminescence. AID 485346. O15151+Q00987;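 active = inhibition of at least 50% at 8 µM in the primary screen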
Mdm2-MdmX conf = confirmation of human Mdm2/MdmX interaction inhibitors. shares compounds with Mdm2 MdmX PPI. Mdm2-MdmX binding, luminescent assay. inhibition, % at 8 µM. 10,000 compounds, 55% hits. AID 489028; in the data active = inhibition above about 40%
FLuc counter = counter-screen for Mdm2/MdmX inhibitors: full-length luciferase; shares compounds with Mdm2 MdmX PPI; SaOS-2 full-length luciferase counterscreen, luminescence; 6,200 compounds, 77% hits; inhibition, % at 8 µM;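 active = mean inhibition at 8 µM reaching about 37%, which flags the compound as non-specific, limit read from the data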;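 note: p53-null SaOS-2 cells with luciferase driven by a doxycycline-inducible promoter; compound on cells about two nights before reading with doxycycline added after day one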
Of the large screens only hits and unclear results are named; the others gave an inactive call (follow-up assays come after a bar, where shown).

OC(CNCC1CCCO1)COc1ccc(OCC(O)CNCC2CCCO2)cc1 (centres undefined)	none
CCOc1ccc(NC(=O)Nc2cccnc2)cc1	none
COc1ccc(-c2nc(NC(C)=O)sc2-c2ccccc2)cc1	none (no result: CSC inhib, Beta apoptosis)
CCOC(=O)c1c(NC(=O)c2c(-c3ccccc3)noc2C)sc(C)c1-c1ccccc1	T cruzi repl 63.1, Mdm2 MdmX PPI 100.1 | Mdm2-MdmX conf 93.3 | FLuc counter 51.5
Cc1ccc2c(c1)c1c(n2CC(O)Cn2c(C)nc3ccccc32)/C(=N\O)CCC1 (centres undefined)	L major viab 58, Mdm2 MdmX PPI 60 | Mdm2-MdmX conf inactive
COc1ccc(Cc2nnc(N/N=C/c3ccc(O)cc3O)[nH]c2=O)cc1OC	CSC inhib 90.7, Mdm2 MdmX PPI 56.4 | Mdm2-MdmX conf 43.6 | FLuc counter 49.6
Cc1nc2ccc(N=NC3=C(O)CCCC3=O)cc2s1	none (no result: Beta apoptosis)
CCN(CC)c1ccc(N2C(=O)CSC2=S)cc1	none
CCOC(=O)N/N=C/c1ccccc1OCc1ccc(Cl)cc1	none (no result: CSC inhib, Beta apoptosis)
COc1cc(NC(=O)CSc2nc(C3CC3)nc3ccccc23)cc(OC)c1	Mdm2 MdmX PPI 53.6 (no result: L major viab) | Mdm2-MdmX conf inactive
Cc1ccc(-c2cc(C(F)F)n3ncc(C(=O)Nc4c(C)nn(Cc5c(Cl)cccc5Cl)c4C)c3n2)cc1	Mdm2 MdmX PPI 80.3 | Mdm2-MdmX conf inactive
CCOC(=O)/C=C1/N(C)c2ccccc2C1(C)C	none (no result: L major viab)
CCCCn1c(N)c(N(CC(C)C)C(=O)C2CCN(S(=O)(=O)c3ccc(C)cc3)CC2)c(=O)[nH]c1=O	none (no result: L major viab, Beta apoptosis)
COC(=O)c1ccc(NC(=O)CNC(=O)c2sc3ccccc3c2Cl)cc1	Mdm2 MdmX PPI 94.3 (no result: T cruzi repl, L major viab, SKKanGAS inh, CSC inhib) | Mdm2-MdmX conf 49.0 | FLuc counter 93.5
CCOC(=O)c1c(C)[nH]c(C(=O)OCC(=O)N2CCc3ccccc32)c1C	Mdm2 MdmX PPI 70.4 | Mdm2-MdmX conf inactive
CCOc1ccc(-c2nc(CN3CCCC(C(=O)N4CCOCC4)C3)c(C)o2)cc1 (centres undefined)	none (no result: L major viab)
Cc1ccc2c(c1)C(=O)C(=O)N2Cc1ccc(C(F)(F)F)cc1	Mdm2 MdmX PPI 72 (no result: T cruzi repl, L major viab, SKKanGAS inh) | Mdm2-MdmX conf inactive
COc1cc(NC(=O)c2c(F)c(F)c(F)c(F)c2F)c(OC)cc1Cl	Mdm2 MdmX PPI 78 | Mdm2-MdmX conf 47 | FLuc counter 53
O=C(NC(NC(=S)Nc1ccccc1Cl)C(Cl)(Cl)Cl)c1cccc(Cl)c1 (centres undefined)	T cruzi repl 60.2, SKKanGAS inh 96.6, CSC inhib 111.5, Mdm2 MdmX PPI 97.3 | Mdm2-MdmX conf 94.9 | FLuc counter inactive
Cn1c(-c2ccccc2)cnc1NCc1ccc(-c2ccccc2)cc1	CSC inhib inconclusive (no result: L major viab)
Fc1ccc(-c2csc3ncnc(N4CCc5ccccc5C4)c23)cc1	L major viab 66.5, SKKanGAS inh inconclusive, Mdm2 MdmX PPI 51.4 | Mdm2-MdmX conf inactive
CC(=O)c1c(C)[nH]c(C(=O)OCC(=O)N(Cc2ccccc2)C(C)(C)C)c1C	none (no result: T cruzi repl, L major viab, SKKanGAS inh, CSC inhib, Beta apoptosis)
CN(C)CCCNc1cc(-c2ccccc2)nc2cc(-c3cccc(F)c3)nn12	Mdm2 MdmX PPI 63 (no result: L major viab) | Mdm2-MdmX conf inactive | FLuc counter 51
COc1ccc(-c2[nH]n(-c3ccc([N+](=O)[O-])cc3)c(=O)c2C=NCc2ccc(F)cc2)cc1	Mdm2 MdmX PPI 80 | Mdm2-MdmX conf inactive
O=C(CCS(=O)(=O)c1ccccc1)N(CCCN1CCOCC1)c1nc2c(F)cccc2s1	T cruzi repl 55, Mdm2 MdmX PPI 79 (no result: L major viab, CSC inhib) | Mdm2-MdmX conf 58 | FLuc counter 38
COc1cc(Cl)c(C)cc1NC(=O)c1ccccc1-n1cnnn1	none (no result: T cruzi repl, L major viab, SKKanGAS inh, CSC inhib)
O=C(Nc1nc(-c2ccccn2)cs1)c1ccc(-c2ccccc2F)o1	Mdm2 MdmX PPI 57 (no result: T cruzi repl, L major viab, SKKanGAS inh, CSC inhib) | Mdm2-MdmX conf 50 | FLuc counter 63
C[C@]12CCC3c4ccc(O)cc4CCC3C1CC/C2=N\N (some centres undefined)	none (no result: L major viab)
Cc1oc(-c2ccc(Cl)cc2)nc1CN1CCC(C(=O)NCCCN2CCCC(C)C2)CC1 (centres undefined)	Mdm2 MdmX PPI 100.4 (no result: L major viab) | Mdm2-MdmX conf 96.3 | FLuc counter inactive
Cc1ccc(NC(=O)CNC(=O)c2cccc(C)c2)nc1	Mdm2 MdmX PPI 75.7 (no result: L major viab, Beta apoptosis) | Mdm2-MdmX conf 47.9 | FLuc counter 61.5
CCOC(=O)c1c(C)nc2c(c1-c1ccccc1)C(=O)CC(C)(C)C2	none
CCN(CC)c1ccc(/C=C(/C#N)c2nc3ccc(C)cc3[nH]2)c(OC(C)C)c1	T cruzi repl 84.3, L major viab 99.6, Mdm2 MdmX PPI 52.2 | Mdm2-MdmX conf 43.9 | FLuc counter 78.7
CCOC(=O)C1CCN(C(=O)COC(=O)C2CCN(S(=O)(=O)c3ccc(C)c(C)c3)CC2)CC1	none (no result: L major viab, Beta apoptosis)
CCCn1nc(C(=O)Nc2nc(-c3ccccn3)cs2)c2ccccc2c1=O	Mdm2 MdmX PPI 62 (no result: T cruzi repl, L major viab, SKKanGAS inh, CSC inhib) | Mdm2-MdmX conf 50 | FLuc counter 53
O=C(NC(=S)Nc1ccc(N2CCN(C(=O)c3ccccc3)CC2)cc1)c1cccs1	L major viab 92, Mdm2 MdmX PPI 51 (no result: CSC inhib, Beta apoptosis) | Mdm2-MdmX conf inactive
COc1ccccc1C(=O)NC(=O)CSc1nnc(C)s1	none (no result: L major viab, Beta apoptosis)
Cc1ccc(OCCN2C(=O)C(=O)c3cc(C)ccc32)cc1	CSC inhib inconclusive, Mdm2 MdmX PPI 62 | Mdm2-MdmX conf 61 | FLuc counter 79
C[C@]12c3[nH]c4cc(-c5ccco5)ccc4c3CCN1C(=O)[C@@H](CC(=O)NCCN1CCOCC1)C[C@@H]2C(=O)N1CCCCC1	none (no result: T cruzi repl, L major viab, SKKanGAS inh, CSC inhib, Beta apoptosis)
CCOC(=O)c1sc(NC(=O)c2cc(-c3cccc(O)c3)on2)c(C(=O)OCC)c1C	none (no result: Beta apoptosis)
CCN(CC)C(=O)[C@H]1C[C@H](CC(=O)NCC23CC4CC(CC(C4)C2)C3)C(=O)N2CCc3c([nH]c4cc(-c5ccco5)ccc34)[C@]12C	Mdm2 MdmX PPI 84 (no result: T cruzi repl, L major viab, SKKanGAS inh, CSC inhib, Beta apoptosis) | Mdm2-MdmX conf 56 | FLuc counter 71
C=C(C)C1CC=C(C)/C(=N\NC(=O)CCC(=O)Nc2ccc(C)c(C)c2)C1 (centres undefined)	none (no result: L major viab, CSC inhib)
O=C(Nc1nc(-c2ccccn2)cs1)c1ccccc1-n1cnnn1	T cruzi repl 63, Beta apoptosis 78, Mdm2 MdmX PPI 72 (no result: L major viab) | Mdm2-MdmX conf 75 | FLuc counter inactive
COc1cc(/C=N/Nc2nc(Nc3ccccc3)nc(-n3nc(C)cc3C)n2)cc(OC)c1OC	T cruzi repl 54.5, L major viab 100.5, SKKanGAS inh 75.0, CSC inhib 102.4, Mdm2 MdmX PPI 68.6 | Mdm2-MdmX conf 66.2 | FLuc counter 78.1
O=C1c2cccc(OCC(=O)N3CCCc4ccccc43)c2CCN1Cc1ccc(Br)cc1	none
CSc1nc2ccccc2cc1/C=C(\C#N)c1cccc(Cl)c1	CSC inhib inconclusive, Mdm2 MdmX PPI 57 | Mdm2-MdmX conf 56 | FLuc counter 58
CCOC(=O)N1CCN(S(=O)(=O)N2CCCC(C(=O)NCCCN3CCCCC3)C2)CC1 (centres undefined)	none (no result: L major viab)
COc1cccc(NC(=O)C(c2ccccc2)N2CCNC(=O)C2)c1 (centres undefined)	none
